Experimental data reported in PubChem BioAssay.
A number with no mark means an inactive call. Records with an inconclusive call do not appear. Activity calls are given as the source filed them.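 The calls were made as follows, unless noted: active = growth inhibition above 25% in both replicates, a cutoff set 3 SD above the mean; inconclusive = above 25% in only one replicate; inactive = the rest.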

Key:
[1] = S. cerevisiae growth inhibition in permissive medium (OD615), pilot counter-assay for S. cerevisiae lifespan shortening project, permissive growth control (AID 705); conditions: OD615, 24 h, at 10 µM, active compounds read high
Method in brief: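 assay system = Saccharomyces cerevisiae strain carrying genetically modified DeaD replicative-lifespan system | medium = SC raffinose/galactose permissive medium | dosing = 10 µM single dose, 0.25% DMSO | schedule = 24 h compound exposure at 30 °C after 4 h pre-growth | measured by = OD at 615 nm | read-out basis = growth inhibition from lowered OD615 after 24 h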

[2] = S. cerevisiae growth inhibition in restrictive medium, OD615, pilot screen, restrictive growth control, yeast lifespan reduction project (AID 706;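 active = growth inhibition above a set limit, 3 SD over mean compound inhibition, in both replicates, cut at about 43% in these data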;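 also: modified DeaD lifespan yeast strain shifted to restrictive glucose medium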); conditions: OD615, 48 h, at 10 µM, active compounds read high
Method in brief: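 Buffer or medium: CSMM-D glucose medium. Material: genetically modified Saccharomyces cerevisiae, DeaD replicative lifespan assay strain. Times: 48 h compound exposure at 30 °C. Measured by: optical density at 615 nm.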

[3] = doxorubicin toxicity protection in MRP-1 cells – H69AR cells, CellTiter-Glo, duplicate, MRP-1 activator project, pilot screen (AID 807;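 active = viability increase at or above a cutoff of the median across tested compounds plus 3 SD, cut at about 8.5% in these data, passing the limit was not always enough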;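 also: compound pretreatment 18-22 h then 72 h combined with doxorubicin; 0% = doxorubicin alone and 100% = vehicle without doxorubicin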); conditions: H69AR viability with doxorubicin, CellTiter-Glo luminescence; at 10 µM; active compounds read high
[4] = viability of HCT116 without oncogenic beta-catenin – human colon tumor cells, pilot screen (AID 823;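 active = cell viability at or below a set limit in both duplicate runs, the limit being the all-compound median minus 4 SD, cut at about 23% in these data, passing the limit was not always enough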;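 also: 0% = wells killed by 20 µM Hyamine and 100% = untreated DMSO cell wells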); conditions: HCT116 beta-catenin knockout viability, CellTiter-Glo, 60 h; at 10 µM; active compounds read low
[5] = viability of PTEN-null HCT116 cells – cell-based, HCT116 clonal line, CellTiter-Glo, pilot screen (AID 824;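 active = viability at or below 27.92% in each of two runs, the all-compound median minus 4 SD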;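 also: 0% = 20 µM Hyamine control and 100% = vehicle cell control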); conditions: HCT116 PTEN-deleted viability, 60 h, at 10 µM, active compounds read low
[6] = RAM pathway blockade in budding yeast – dse1pr::URA3 reporter, 5-FOA selection, pilot screen (AID 869;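 active = inhibition over a set limit, the all-compound mean plus 3 SD, in both replicate runs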;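 also: 0% = DMSO wells with no growth and 100% = 10 µM 1-NA-PP1 with full growth; RAM network block rescues cells from 5-FOA so hits raise OD615 growth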); conditions: S. cerevisiae dse1pr::URA3 5-FOA growth, OD615, 2 d; at 10 µM; active compounds read high; strain carries analog-sensitive mutant Cbk1 kinase
[7] = RAM signaling pathway blockade in yeast – S. cerevisiae, Pdr1DBD-CYC8 efflux-inhibited sensitized strain, primary screen (AID 1298;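 active = RAM network inhibition above 8.4% in each of two replicates, 3 SD over the compound average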;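 also: 0% = DMSO untreated cells without growth and 100% = 10 µM 1-NA-PP1 full growth; higher means more yeast growth rescued from 5-FOA killing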); conditions: S. cerevisiae cbk1-as DSE1-URA3 strain, 5-FOA growth OD615, 2 d; at 50 µM; active compounds read high

COc1ccc(NC(=O)CN2C(=O)CC(C)(C)S(=O)(=O)c3ccccc32)cc1
growth inhibition [1]: -4.11% | growth inhibition [2]: 2.55% | viability increase [3]: 0.92% | viability [4]: 104% | viability [5]: 96.7% | inhibition [6]: 1.35% | RAM network inhibition [7]: 2.45%

Brc1ccc(-c2noc(CCc3ccccc3)n2)o1
growth inhibition [1]: -9.63% | growth inhibition [2]: 2.66% | viability increase [3]: 1.58% | viability [4]: 102% | viability [5]: 96.9% | inhibition [6]: 3.12% | RAM network inhibition [7]: 0.73%

CCOC(=O)COn1c(=O)c(=O)n(O)c2ccccc21
growth inhibition [1]: -14.5% | growth inhibition [2]: -14.8% | viability increase [3]: -4.99% | viability [4]: 87.2% | viability [5]: 87.1% | inhibition [6]: 1.54% | RAM network inhibition [7]: 1.4%

CC(=N)C1=C(O)CC(C)(C)CC1=O
growth inhibition [1]: -7.31% | growth inhibition [2]: -1.06% | viability increase [3]: 0.77% | viability [4]: 94.9% | viability [5]: 105% | inhibition [6]: 1.49% | RAM network inhibition [7]: 2.39%

FC(F)Sc1ccc(Nc2ncnc3nc[nH]c23)cc1
growth inhibition [1]: 16.9% | growth inhibition [2]: 57.8% (active) | viability increase [3]: -1.54% | viability [4]: 92.8% | viability [5]: 90.5% | inhibition [6]: 1.23% | RAM network inhibition [7]: 4.41%

COc1ccc(-n2nnc3c(=O)n(CC(=O)N4CCC(C)CC4)cnc32)cc1
growth inhibition [1]: 8.16% | growth inhibition [2]: 3.46% | viability increase [3]: -0.52% | viability [4]: 95.8% | viability [5]: 92.3% | inhibition [6]: 1.77% | RAM network inhibition [7]: 2.64%

O=S(=O)(NC1CCCCC1)c1ccc(Br)cc1
growth inhibition [1]: 2.22% | growth inhibition [2]: 1.47% | viability increase [3]: -2.36% | viability [4]: 89.3% | viability [5]: 89.8% | inhibition [6]: 0.065% | RAM network inhibition [7]: 2.96%

Oc1cc(Cc2ccccc2)cnc1CN1CCCCC1
growth inhibition [1]: -10.9% | growth inhibition [2]: 2.06% | viability increase [3]: -1% | viability [4]: 95.6% | viability [5]: 98% | inhibition [6]: 0.305% | RAM network inhibition [7]: 3.35%

CCC(C)Sc1nc2c(c(=O)n1C)SC(C)C2 (configuration not stated)
growth inhibition [1]: -11.3% | growth inhibition [2]: 7.98% | viability increase [3]: -0.66% | viability [4]: 91.6% | viability [5]: 91.8% | inhibition [6]: 2.51% | RAM network inhibition [7]: 4.01%

CC1CCCC(NC(=O)c2ccc(CNc3c(N4CCCC4)c(=O)c3=O)cc2)C1C (configuration not stated)
growth inhibition [1]: -6.62% | growth inhibition [2]: 2.02% | viability increase [3]: -2.4% | viability [4]: 90.7% | viability [5]: 84.4% | inhibition [6]: 2.51% | RAM network inhibition [7]: 2.5%

CCCCNC(=O)c1cc2c(=O)n3cccc(C)c3nc2n1C
growth inhibition [1]: -8.58% | growth inhibition [2]: -6.39% | viability increase [3]: -4.36% | viability [4]: 89.4% | viability [5]: 87.5% | inhibition [6]: 0.93% | RAM network inhibition [7]: 2.87%

COc1ccc(CNC(=O)Cn2cc3c(n2)CCCCC3)cc1
growth inhibition [1]: 2.42% | growth inhibition [2]: -0.895% | viability increase [3]: -2.29% | viability [4]: 102% | viability [5]: 91.9% | inhibition [6]: 0.54% | RAM network inhibition [7]: -1.07%

CCOc1ccccc1Oc1c(C)oc2cc(OC(=O)N3CCOCC3)ccc2c1=O
growth inhibition [1]: -12.9% | growth inhibition [2]: -3.33% | viability increase [3]: -0.28% | viability [4]: 103% | viability [5]: 103% | inhibition [6]: 2.8% | RAM network inhibition [7]: 4.64%

O=C(NCCc1csc(-c2ccccc2)n1)c1cccs1
growth inhibition [1]: -8.41% | growth inhibition [2]: 2.89% | viability increase [3]: 2.21% | viability [4]: 93.7% | viability [5]: 94.5% | inhibition [6]: 0.41% | RAM network inhibition [7]: 3.89%

O=C(CSc1cn(Cc2ccccc2)c2ccccc12)Nc1nccs1
growth inhibition [1]: -7.55% | growth inhibition [2]: 3.57% | viability increase [3]: 1.89% | viability [4]: 88.8% | viability [5]: 85.4% | inhibition [6]: 1.73% | RAM network inhibition [7]: 0.83%

CC(=O)C1C(c2ccc(Cl)cc2)NC(=O)NC1(O)C(F)(F)F (configuration not stated)
growth inhibition [1]: -9.25% | growth inhibition [2]: -12% | viability increase [3]: -0.16% | viability [4]: 103% | viability [5]: 101% | inhibition [6]: 0.825% | RAM network inhibition [7]: 3.45%

CC(=O)c1sc(NC(=O)c2ccccc2F)nc1C
growth inhibition [1]: -10.4% | growth inhibition [2]: -3.2% | viability increase [3]: -0.32% | viability [4]: 79% | viability [5]: 75.2% | inhibition [6]: 0.31% | RAM network inhibition [7]: 0.74%

O=C(CSc1ccc2nnc(-c3cccnc3)n2n1)N1CCc2ccccc21
growth inhibition [1]: -5.28% | growth inhibition [2]: 4.37% | viability increase [3]: -3.19% | viability [4]: 103% | viability [5]: 94.1% | inhibition [6]: 0.845% | RAM network inhibition [7]: 4.57%

Cc1cc(=O)[nH]c(SCC(=O)NCCOc2ccccc2)n1
growth inhibition [1]: -2.17% | growth inhibition [2]: -1.72% | viability increase [3]: -0.09% | viability [4]: 102% | viability [5]: 98.8% | inhibition [6]: 1.02% | RAM network inhibition [7]: 1.13%

CCOC(=O)N1CCC(Nc2ccc3nnc(-c4ccccc4)n3n2)CC1
growth inhibition [1]: 12.3% | growth inhibition [2]: 29.3% | viability increase [3]: -6.99% | viability [4]: 69.4% | viability [5]: 66% | inhibition [6]: -0.975% | RAM network inhibition [7]: 2.57%

Cc1ccc(NC(=O)Cn2cc3c(n2)CCC(C)C3)cc1 (configuration not stated)
growth inhibition [1]: -1.07% | growth inhibition [2]: 2.22% | viability increase [3]: 0.37% | viability [4]: 106% | viability [5]: 88.6% | inhibition [6]: 0.39% | RAM network inhibition [7]: 1.64%

CCOC(=O)Cn1c(=O)oc2cc(S(=O)(=O)NCc3cccs3)ccc21
growth inhibition [1]: -3.16% | growth inhibition [2]: 1.21% | viability increase [3]: -1.22% | viability [4]: 90.6% | viability [5]: 86.9% | inhibition [6]: 0.73% | RAM network inhibition [7]: 0.2%

COCc1cc(C)nc(N2CCOCC2)c1C#N
growth inhibition [1]: -14.3% | growth inhibition [2]: 3.52% | viability increase [3]: -0.86% | viability [4]: 103% | viability [5]: 101% | inhibition [6]: 1.35% | RAM network inhibition [7]: 5.54%

O=C(Nc1ccccn1)c1cccc(S(=O)(=O)N2CCOCC2)c1
growth inhibition [1]: 6.61% | growth inhibition [2]: -0.23% | viability increase [3]: -1.53% | viability [4]: 102% | viability [5]: 98.3% | inhibition [6]: 1.09% | RAM network inhibition [7]: 2.13%

Cc1ccc(CNC(=O)c2cc3c(=O)n(C)c4ccccc4c3n2C)o1
growth inhibition [1]: 1.32% | growth inhibition [2]: 0.445% | viability increase [3]: -4.08% | viability [4]: 106% | viability [5]: 104% | inhibition [6]: 2.61% | RAM network inhibition [7]: 4.84%

COc1ccc(C2C(C(=O)Nc3ccc(F)cc3)=C(C)Nc3nc(CCCO)nn32)cc1 (configuration not stated)
growth inhibition [1]: -0.24% | growth inhibition [2]: -1.29% | viability increase [3]: -1.2% | viability [4]: 96.6% | viability [5]: 100% | inhibition [6]: 0.24% | RAM network inhibition [7]: 0.37%

Cc1noc(C)c1S(=O)(=O)N1CCN(C(c2ccccc2)c2ccc(Cl)cc2)CC1 (configuration not stated)
growth inhibition [1]: -1.19% | growth inhibition [2]: -0.625% | viability increase [3]: 0.02% | viability [4]: 66.3% | viability [5]: 67.5% | inhibition [6]: 1.61% | RAM network inhibition [7]: 7.2%

COc1cccc2cc(C(=O)N3CCC(C)CC3)c(=O)oc12
growth inhibition [1]: -2.37% | growth inhibition [2]: -3.85% | viability increase [3]: -0.12% | viability [4]: 96.8% | viability [5]: 90.5% | inhibition [6]: 1.17% | RAM network inhibition [7]: 4.51%

O=C(O)CC(CNS(=O)(=O)c1ccccc1)c1ccccc1 (configuration not stated)
growth inhibition [1]: -1.83% | growth inhibition [2]: 1.5% | viability increase [3]: 0.76% | viability [4]: 100% | viability [5]: 98.6% | inhibition [6]: 1.54% | RAM network inhibition [7]: -0.36%

COc1cc(OC)c(NC2c3ccccc3C(=O)N2c2cc(C)ccn2)cc1Cl (configuration not stated)
growth inhibition [1]: -11.7% | growth inhibition [2]: -3.74% | viability increase [3]: 0.48% | viability [4]: 92.9% | viability [5]: 84.2% | inhibition [6]: 0% | RAM network inhibition [7]: 6.68%

CCOC(=O)C1CCN(S(=O)(=O)c2ccc3c4c(cccc24)C(=O)N3)CC1
growth inhibition [1]: -4.42% | growth inhibition [2]: -7.67% | viability increase [3]: -3.39% | viability [4]: 96.5% | viability [5]: 85.7% | inhibition [6]: 1.76% | RAM network inhibition [7]: 2.83%

COc1ccccc1NC(=O)C1CCCN(S(=O)(=O)c2cnc[nH]2)C1 (configuration not stated)
growth inhibition [1]: 1.64% | growth inhibition [2]: -3.54% | viability increase [3]: -0.26% | viability [4]: 97% | viability [5]: 95.5% | inhibition [6]: 0.53% | RAM network inhibition [7]: 0.84%

CCSC1=C(C#N)C(c2ccc(F)cc2)CC(=O)N1 (configuration not stated)
growth inhibition [1]: 5.18% | growth inhibition [2]: -4.98% | viability increase [3]: 1% | viability [4]: 93.4% | viability [5]: 101% | inhibition [6]: 0.48% | RAM network inhibition [7]: 2.29%

CC1CCN(C(=O)C(Cc2ccccc2)n2cccc2)CC1 (configuration not stated)
growth inhibition [1]: -6.79% | growth inhibition [2]: -8.94% | viability increase [3]: -3.15% | viability [4]: 87.9% | viability [5]: 79% | inhibition [6]: 2.27% | RAM network inhibition [7]: 5.92%

COc1ccc(S(=O)(=O)N2CCN(C)CC2)c2ccccc12
growth inhibition [1]: -8.04% | growth inhibition [2]: -2.78% | viability increase [3]: -3.62% | viability [4]: 102% | viability [5]: 91.3% | inhibition [6]: 1.06% | RAM network inhibition [7]: 2.19%

CCOCCn1c(SCc2ccc(F)cc2)nc2c1c(=O)[nH]c(=O)n2C
growth inhibition [1]: -4.31% | growth inhibition [2]: 5.57% | viability increase [3]: -2.04% | viability [4]: 99% | viability [5]: 94.3% | inhibition [6]: -0.925% | RAM network inhibition [7]: -0.32%
